Values after ≈ are worked out from the molar mass of the structure shown. Blank lines part the entries; values can stand above or below the molecule they belong to. Active and inactive are the calls of the source. The rule behind the calls is not given here.
Legend:
[1] = Inhibition of beta-hematin formation after 16 hrs; assay type: functional
How it was run: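 Plasma came from male Swiss mice (15–20 g) infected with 1 × 10⁵ infected RBCs. Blood was drawn at 50% parasitemia by cardiac puncture into 2.0% citrate and spun at 4 °C. Hemin substrate ([…]) and compound were incubated in 100 mM acetate buffer, pH 5.1, at 37 °C for 16 h with shaking. The pellet was washed in SDS buffers. IC50 was the mean of three experiments in triplicate.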

Plasmodium yoelii [2] = test: Antimalarial activity against chloroquine-resistant Plasmodium yoelii N-67 infected in Swiss mouse assessed as suppression of parasitaemia level at 50 mg/kg, ip qd for 4 days; assay type: functional; conditions: route intraperitoneal
How it was run: (§1)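 Swiss mice (22±2 g), groups of five, inoculated with 1×10^6 P. yoelii N-67 parasitized RBC on day 0; compounds as aqueous suspension with a few drops Tween 80, given intraperitoneally in 0.2 mL once daily days 0–3. Parasitemia from thin blood smears days 4–6, group mean % suppression vs untreated controls; survivors counted on day 28.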

Plasmodium yoelii [3] = test: Antimalarial activity against chloroquine-resistant Plasmodium yoelii N-67 infected in Swiss mouse assessed as mouse survival at 50 mg/kg, ip qd for 4 days; assay type: functional, organism-based; design: dose 50 mg/kg; how it was run: as §1
[4] = tested on: Plasmodium falciparum 3D7; test: Selectivity index, IC50 for african green monkey Vero cells to IC50 for Plasmodium falciparum 3D7
Plasmodium falciparum = test: Antimalarial activity against chloroquine-sensitive Plasmodium falciparum 3D7 infected in erythrocytes after 72 hrs by syber green 1 assay; conditions: 3D7, 72 h
Plasmodium yoelii [5] = test: Antimalarial activity against chloroquine-resistant Plasmodium yoelii N-67 infected in Swiss mouse assessed as suppression of parasitaemia level at 25 mg/kg, ip qd for 4 days; assay type: functional; conditions: route intraperitoneal; how it was run: as §1
Plasmodium yoelii [6] = test: Antimalarial activity against chloroquine-resistant Plasmodium yoelii N-67 infected in Swiss mouse assessed as suppression of parasitaemia level at 100 mg/kg, po qd for 4 days; assay type: functional
How it was run: as §1, with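 “orally” for “intraperitoneally”, “0.1” for “0.2”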

Plasmodium yoelii [7] = test: Antimalarial activity against chloroquine-resistant Plasmodium yoelii N-67 infected in Swiss mouse assessed as mouse survival at 25 mg/kg, ip qd for 4 days; assay type: functional, organism-based; design: dose 25 mg/kg; how it was run: as §1
Plasmodium yoelii [8] = test: Antimalarial activity against chloroquine-resistant Plasmodium yoelii N-67 infected in Swiss mouse assessed as mouse survival at 100 mg/kg, po qd for 4 days; assay type: functional, organism-based; design: dose 100 mg/kg
How it was run: as §1, with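 “orally” for “intraperitoneally”, “0.1” for “0.2”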

Plasmodium yoelii [9] = test: Antimalarial activity against chloroquine-resistant Plasmodium yoelii N-67 infected in Swiss mouse assessed as suppression of parasitaemia level at 50 mg/kg, po qd for 4 days; assay type: functional
How it was run: as §1, with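 “orally” for “intraperitoneally”, “0.1” for “0.2”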

Plasmodium yoelii [10] = test: Antimalarial activity against chloroquine-resistant Plasmodium yoelii N-67 infected in Swiss mouse assessed as mouse survival at 50 mg/kg, po qd for 4 days; assay type: functional, organism-based; design: dose 50 mg/kg
How it was run: as §1, with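 “orally” for “intraperitoneally”, “0.1” for “0.2”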

- IC50 [1]: 3.65 µg/mL (≈ 11.4 µM)
Compound: CCN(CC)CCCC(C)Nc1ccnc2cc(Cl)ccc12 (centres undefined) [CHLOROQUINE]

Compound: CCN1CCN(c2nc(Nc3ccccc3)nc(Nc3ccc(Nc4ccnc5cc(Cl)ccc45)cc3)n2)CC1
- Activity (Plasmodium yoelii [2]): 100%
- Activity (Plasmodium yoelii [3]): inactive
- IC50 [1]: 2.69 µg/mL (≈ 4.87 µM)
- Selectivity Index [4]: 192.66
- IC50 (Plasmodium falciparum): 5.92 nM

Compound: Clc1ccc2c(Nc3cccc(Nc4nc(NCCCN5CCOCC5)nc(Nc5ccccc5)n4)c3)ccnc2c1
- Selectivity Index [4]: 90.51
- IC50 (Plasmodium falciparum): 111 nM

Compound: Cc1ccc(Nc2nc(NCCCN3CCOCC3)nc(Nc3ccc(Nc4ccnc5cc(Cl)ccc45)cc3)n2)cc1
- Activity (Plasmodium yoelii [2]): 100%
- Activity (Plasmodium yoelii [3]): inactive
- IC50 [1]: 2.85 µg/mL (≈ 4.78 µM)
- Selectivity Index [4]: 610.98
- IC50 (Plasmodium falciparum): 7.03 nM

Compound: Clc1ccc2c(Nc3ccc(Nc4nc(Nc5ccccc5)nc(NC5CCCCC5)n4)cc3)ccnc2c1
- Selectivity Index [4]: 76.97
- IC50 (Plasmodium falciparum): 64.8 nM

Compound: Cc1ccccc1Nc1nc(NCc2ccccc2)nc(Nc2ccc(Nc3ccnc4cc(Cl)ccc34)cc2)n1
- Selectivity Index [4]: 2129.68
- IC50 (Plasmodium falciparum): 27.8 nM

Compound: CNc1nc(Nc2ccc(Nc3ccnc4cc(Cl)ccc34)cc2)nc(Nc2ccccc2C)n1
- Selectivity Index [4]: 240.35
- IC50 (Plasmodium falciparum): 37.6 nM

Compound: Cc1ccc(Nc2nc(Nc3ccc(Nc4ccnc5cc(Cl)ccc45)cc3)nc(NC3CCCCC3)n2)cc1
- Selectivity Index [4]: 137.42
- IC50 (Plasmodium falciparum): 74 nM

Compound: Cc1ccc(Nc2nc(N)nc(Nc3ccc(Nc4ccnc5cc(Cl)ccc45)cc3)n2)cc1
- Selectivity Index [4]: 134.89
- IC50 (Plasmodium falciparum): 11.9 nM

Compound: Clc1ccc2c(Nc3ccc(Nc4nc(NCc5ccccc5)nc(N5CCCCC5)n4)cc3)ccnc2c1
- Selectivity Index [4]: 98.42
- IC50 (Plasmodium falciparum): 235 nM

Compound: CNc1nc(Nc2ccccc2)nc(Nc2ccc(Nc3ccnc4cc(Cl)ccc34)cc2)n1
- Selectivity Index [4]: 290.68
- IC50 (Plasmodium falciparum): 19 nM

Compound: CNc1nc(Nc2ccc(C)cc2)nc(Nc2ccc(Nc3ccnc4cc(Cl)ccc34)cc2)n1
- Activity (Plasmodium yoelii [2]): 100%
- Activity (Plasmodium yoelii [3]): inactive
- IC50 [1]: 3.16 µg/mL (≈ 6.54 µM)
- Selectivity Index [4]: 491.91
- IC50 (Plasmodium falciparum): 6.41 nM

Compound: CCN1CCN(c2nc(Nc3ccc(C)cc3)nc(Nc3ccc(Nc4ccnc5cc(Cl)ccc45)cc3)n2)CC1
- Selectivity Index [4]: 35.61
- IC50 (Plasmodium falciparum): 11.9 nM

Compound: CCN(CC)CCNc1nc(Nc2ccccc2)nc(Nc2ccc(Nc3ccnc4cc(Cl)ccc34)cc2)n1
- Selectivity Index [4]: 79.47
- IC50 (Plasmodium falciparum): 60.4 nM

Compound: Cc1ccccc1Nc1nc(N)nc(Nc2ccc(Nc3ccnc4cc(Cl)ccc34)cc2)n1
- Selectivity Index [4]: 163.54
- IC50 (Plasmodium falciparum): 29.6 nM

Compound: Cc1ccc(Nc2nc(Nc3ccc(Nc4ccnc5cc(Cl)ccc45)cc3)nc(N3CCN(C)CC3)n2)cc1
- Selectivity Index [4]: 36.39
- IC50 (Plasmodium falciparum): 12.4 nM

Compound: Cc1ccc(Nc2nc(NCc3ccccc3)nc(Nc3ccc(Nc4ccnc5cc(Cl)ccc45)cc3)n2)cc1
- Selectivity Index [4]: 79.44
- IC50 (Plasmodium falciparum): 63.5 nM

Compound: CCN(CC)CCNc1nc(Nc2ccc(Nc3ccnc4cc(Cl)ccc34)cc2)nc(Nc2ccccc2C)n1
- Selectivity Index [4]: 136.49
- IC50 (Plasmodium falciparum): 26.1 nM

Compound: Clc1ccc2c(Nc3ccc(Nc4nc(NCCCN5CCOCC5)nc(Nc5ccccc5)n4)cc3)ccnc2c1
- Activity (Plasmodium yoelii [2]): 100%
- Activity (Plasmodium yoelii [5]): 100%
- Activity (Plasmodium yoelii [6]): 100%
- Activity (Plasmodium yoelii [3]): Active
- Activity (Plasmodium yoelii [7]): inactive
- Activity (Plasmodium yoelii [8]): inactive
- IC50 [1]: 2.98 µg/mL (≈ 5.12 µM)
- Selectivity Index [4]: 154.29
- IC50 (Plasmodium falciparum): 3.01 nM

Compound: CN1CCN(c2nc(Nc3ccccc3)nc(Nc3ccc(Nc4ccnc5cc(Cl)ccc45)cc3)n2)CC1
- Selectivity Index [4]: 92.06
- IC50 (Plasmodium falciparum): 5.85 nM

Compound: Cc1ccc(Nc2nc(Nc3cccc(Nc4ccnc5cc(Cl)ccc45)c3)nc(N3CCN(C)CC3)n2)cc1
- Selectivity Index [4]: 226.18
- IC50 (Plasmodium falciparum): 43.2 nM

Compound: CCN1CCN(c2nc(Nc3ccccc3)nc(Nc3cccc(Nc4ccnc5cc(Cl)ccc45)c3)n2)CC1
- Selectivity Index [4]: 90.51
- IC50 (Plasmodium falciparum): 60.1 nM

Compound: CCCCNc1nc(Nc2ccc(Nc3ccnc4cc(Cl)ccc34)cc2)nc(Nc2ccccc2C)n1
- Activity (Plasmodium yoelii [2]): 100%
- Activity (Plasmodium yoelii [3]): inactive
- IC50 [1]: 2.96 µg/mL (≈ 5.64 µM)
- Selectivity Index [4]: 821.15
- IC50 (Plasmodium falciparum): 31.5 nM

Compound: Cc1ccc(Nc2nc(NCCCN3CCOCC3)nc(Nc3cccc(Nc4ccnc5cc(Cl)ccc45)c3)n2)cc1
- Activity (Plasmodium yoelii [2]): 100%
- Activity (Plasmodium yoelii [3]): inactive
- IC50 [1]: 2.7 µg/mL (≈ 4.53 µM)
- Selectivity Index [4]: 321.48
- IC50 (Plasmodium falciparum): 34.6 nM

Compound: Nc1nc(Nc2ccccc2)nc(Nc2ccc(Nc3ccnc4cc(Cl)ccc34)cc2)n1
- Selectivity Index [4]: 132.63
- IC50 (Plasmodium falciparum): 41.5 nM

Compound: CCN(CC)CCNc1nc(Nc2ccc(Nc3ccnc4cc(Cl)ccc34)cc2)nc(N2CCCCC2)n1
- Selectivity Index [4]: 59.71
- IC50 (Plasmodium falciparum): 38.8 nM

Compound: CCN1CCN(c2nc(Nc3ccc(C)cc3)nc(Nc3cccc(Nc4ccnc5cc(Cl)ccc45)c3)n2)CC1
- Selectivity Index [4]: 229.5
- IC50 (Plasmodium falciparum): 41 nM

Compound: Clc1ccc2c(Nc3ccc(Nc4nc(NCCCN5CCOCC5)nc(N5CCCCC5)n4)cc3)ccnc2c1
- Activity (Plasmodium yoelii [2]): 100%
- Activity (Plasmodium yoelii [5]): 100%
- Activity (Plasmodium yoelii [6]): 100%
- Activity (Plasmodium yoelii [9]): 100%
- Activity (Plasmodium yoelii [3]): Active
- Activity (Plasmodium yoelii [7]): inactive
- Activity (Plasmodium yoelii [8]): Active
- Activity (Plasmodium yoelii [10]): inactive
- IC50 [1]: 2.71 µg/mL (≈ 4.72 µM)
- Selectivity Index [4]: 170.18
- IC50 (Plasmodium falciparum): 23.1 nM

Compound: Cc1ccccc1Nc1nc(NCCCN2CCOCC2)nc(Nc2ccc(Nc3ccnc4cc(Cl)ccc34)cc2)n1
- Selectivity Index [4]: 418.75
- IC50 (Plasmodium falciparum): 13.4 nM

Compound: CCN(CC)CCNc1nc(Nc2ccc(C)cc2)nc(Nc2ccc(Nc3ccnc4cc(Cl)ccc34)cc2)n1
- Selectivity Index [4]: 64.38
- IC50 (Plasmodium falciparum): 82.8 nM

Compound: CCCCNc1nc(Nc2ccccc2)nc(Nc2cccc(Nc3ccnc4cc(Cl)ccc34)c2)n1
- Activity (Plasmodium yoelii [2]): 100%
- Activity (Plasmodium yoelii [3]): inactive
- IC50 [1]: 2.55 µg/mL (≈ 4.99 µM)
- Selectivity Index [4]: 156.25
- IC50 (Plasmodium falciparum): 26.3 nM

Compound: CCCCNc1nc(Nc2ccc(C)cc2)nc(Nc2ccc(Nc3ccnc4cc(Cl)ccc34)cc2)n1
- Selectivity Index [4]: 101.03
- IC50 (Plasmodium falciparum): 44.5 nM

Compound: CN1CCN(c2nc(Nc3ccccc3)nc(Nc3cccc(Nc4ccnc5cc(Cl)ccc45)c3)n2)CC1
- Selectivity Index [4]: 223.4
- IC50 (Plasmodium falciparum): 47.2 nM

Compound: CN1CCN(c2nc(Nc3ccc(Nc4ccnc5cc(Cl)ccc45)cc3)nc(N3CCCCC3)n2)CC1
- Selectivity Index [4]: 106.35
- IC50 (Plasmodium falciparum): 34.8 nM

Compound: Cc1ccccc1Nc1nc(Nc2ccc(Nc3ccnc4cc(Cl)ccc34)cc2)nc(NC2CCCCC2)n1
- Selectivity Index [4]: 449.8
- IC50 (Plasmodium falciparum): 163 nM

Compound: Clc1ccc2c(Nc3ccc(Nc4nc(NCc5ccccc5)nc(Nc5ccccc5)n4)cc3)ccnc2c1
- Selectivity Index [4]: 151.04
- IC50 (Plasmodium falciparum): 33.6 nM

Compound: CCN(CC)CCNc1nc(Nc2ccccc2)nc(Nc2cccc(Nc3ccnc4cc(Cl)ccc34)c2)n1
- Selectivity Index [4]: 135.37
- IC50 (Plasmodium falciparum): 292 nM

Compound: CCCCNc1nc(Nc2ccccc2)nc(Nc2ccc(Nc3ccnc4cc(Cl)ccc34)cc2)n1
- Activity (Plasmodium yoelii [2]): 100%
- Activity (Plasmodium yoelii [3]): inactive
- IC50 [1]: 3.08 µg/mL (≈ 6.03 µM)
- Selectivity Index [4]: 287.22
- IC50 (Plasmodium falciparum): 18.5 nM

Compound: CCN1CCN(c2nc(Nc3ccc(Nc4ccnc5cc(Cl)ccc45)cc3)nc(Nc3ccccc3C)n2)CC1
- Selectivity Index [4]: 2.58
- IC50 (Plasmodium falciparum): 102 nM

Compound: Clc1ccc2c(Nc3ccc(Nc4nc(NC5CCCCC5)nc(N5CCCCC5)n4)cc3)ccnc2c1
- Selectivity Index [4]: 189.52
- IC50 (Plasmodium falciparum): 313 nM

Compound: CCN1CCN(c2nc(Nc3ccc(Nc4ccnc5cc(Cl)ccc45)cc3)nc(N3CCCCC3)n2)CC1
- Activity (Plasmodium yoelii [2]): 100%
- Activity (Plasmodium yoelii [5]): 100%
- Activity (Plasmodium yoelii [6]): 100%
- Activity (Plasmodium yoelii [9]): 100%
- Activity (Plasmodium yoelii [3]): Active
- Activity (Plasmodium yoelii [7]): inactive
- Activity (Plasmodium yoelii [8]): Active
- Activity (Plasmodium yoelii [10]): inactive
- IC50 [1]: 2.79 µg/mL (≈ 5.13 µM)
- Selectivity Index [4]: 124.85
- IC50 (Plasmodium falciparum): 29.7 nM

Compound: Cc1ccccc1Nc1nc(Nc2ccc(Nc3ccnc4cc(Cl)ccc34)cc2)nc(N2CCN(C)CC2)n1
- Selectivity Index [4]: 16.33
- IC50 (Plasmodium falciparum): 18.9 nM
